Test results reported in ChEMBL document CHEMBL4706541, “Design and synthesis of 1H-indazole-3-carboxamide derivatives as potent and selective PAK1 inhibitors with anti-tumour migration and invasion activities” (Eur J Med Chem, 2020).
Active and inactive are the calls of the source. No cut-off for these calls is given here.

Legend:
[1] = molecular target: Serine/threonine-protein kinase PAK 5 (Homo sapiens) (UniProt Q9P286); experiment: (§1) Inhibtion of recombinant human PAK5 expressed in baculovirus infected sf9 insect cells assessed as residual activity at 0.1 uM using RRRLSFAEPG as substrate preincubated for 20 min followed by [gamma33P]ATP addition and measured after 120 mins by Hotspot assay relative to control; conditions: time 140.0 min
In short: (§2)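 Radiometric HotSpot kinase assay. Kinase and substrate are combined in 20 mM Hepes pH 7.5, 10 mM MgCl2, 1 mM EGTA, 0.02% Brij35, 0.02 mg/mL BSA, 0.1 mM Na3VO4, 2 mM DTT and 1% DMSO. Compound is added and preincubated 20 min at room temperature. The reaction starts with ATP plus 33P-ATP at 10 µM final and runs 120 min at 25 °C. Filter-binding read-out, given as % activity remaining versus DMSO.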

MDA-MB-231 [2] = experiment: Antiproliferative activity against human MDA-MB-231 cells assessed as growth inhibition at 1 uM after 72 hrs by Cell Titer-Glo assay relative to control; type: functional; conditions: read-out: GI
In short: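 Cells kept at 37 °C in 5% CO2 and plated at 4000 per well. Treated with compound for 72 h. Viability read by CellTiter-Glo luminescence. Each compound run in duplicate, data as means ± SD.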

MDA-MB-231 [3] = experiment: Antiinvasive activity against human MDA-MB-231 cells assessed as decrease is number of penetrated cells at 0.25 to 1 uM after 24 hrs by inverted microscopic based Transwell invasion assay relative to control; type: functional; parameters: scale not given: the % may be the effect or the level left; conditions: dose 0.25-1 µM
In short: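 Cells grown to confluence and scratched with a sterile pipette tip, or placed at 1×10^5 cells in serum-free DMEM with 0.1% […] in the upper part of Matrigel-coated Boyden chambers over DMEM with 10% FBS. Compound treatment for 24 h at 37 °C. Read-out is wound distance from images or the count of invaded cells on the lower filter face after fixing and staining. Data given as means ± SD.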

[4] = molecular target: Mitogen-activated protein kinase kinase kinase kinase 1 (Homo sapiens) (UniProt Q92918); experiment: Inhibition of MAP4K1 (unknown origin) assessed as residual activity at 0.1 uM preincubated for 20 min followed by [gamma33P]ATP addition and measured after 120 mins by Hotspot assay relative to control; conditions: time 140.0 min; in short: as §2
[5] = molecular target: Epidermal growth factor receptor (Homo sapiens) (UniProt P00533); experiment: Inhibition of EGFR (unknown origin) assessed as residual activity at 0.1 uM preincubated for 20 min followed by [gamma33P]ATP addition and measured after 120 mins by Hotspot assay relative to control; conditions: time 140.0 min; in short: as §2
[6] = molecular target: Tyrosine-protein kinase Lck (Homo sapiens) (UniProt P06239); experiment: Inhibition of LCK (unknown origin) assessed as residual activity at 0.1 uM preincubated for 20 min followed by [gamma33P]ATP addition and measured after 120 mins by Hotspot assay relative to control; conditions: time 140.0 min; in short: as §2
[7] = molecular target: Mitogen-activated protein kinase 14 (Homo sapiens) (UniProt Q16539); experiment: Inhibition of P38alpha (unknown origin) assessed as residual activity at 0.1 uM preincubated for 20 min followed by [gamma33P]ATP addition and measured after 120 mins by Hotspot assay relative to control; conditions: time 140.0 min; in short: as §2
[8] = molecular target: T1, Serine/threonine-protein kinase PAK 1 (Homo sapiens, UniProt Q13153); experiment: Inhibition of PAK1 in human MDA-MB-231 cells assessed as reduction in snail protein expression at 2.5 to 20 uM after 1 to 24 hrs by Western blot analysis; type: cell-based; conditions: dose 2.5-20 µM, time 1-24 hrs
In short: (§3)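 Whole-cell extracts made from 1×10^6 treated cells in RIPA buffer (50 mM Tris/HCl pH 7.4, 150 mM NaCl, 1% NP-40, 0.25% deoxycholate, 1 mM EDTA, protease inhibitors). Proteins separated by SDS-PAGE, blotted to PVDF and blocked in 5% milk in TBS-T. Membranes probed for PAK1, phospho-PAK1 Ser144, Snail and actin, with β-actin as loading control. ECL detection.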

[9] = molecular target: Tyrosine-protein kinase SYK (Homo sapiens) (UniProt P43405); experiment: Inhibition of SYK (unknown origin) assessed as residual activity at 0.1 uM preincubated for 20 min followed by [gamma33P]ATP addition and measured after 120 mins by Hotspot assay relative to control; conditions: time 140.0 min; in short: as §2
[10] = molecular target: Tyrosine-protein kinase BTK (Homo sapiens) (UniProt Q06187); experiment: Inhibition of BTK (unknown origin) assessed as residual activity at 0.1 uM preincubated for 20 min followed by [gamma33P]ATP addition and measured after 120 mins by Hotspot assay relative to control; conditions: time 140.0 min; in short: as §2
[11] = molecular target: Tyrosine-protein kinase ABL1 (Homo sapiens) (UniProt P00519); experiment: Inhibition of ABL1 (unknown origin) assessed as residual activity at 0.1 uM preincubated for 20 min followed by [gamma33P]ATP addition and measured after 120 mins by Hotspot assay relative to control; conditions: time 140.0 min; in short: as §2
[12] = molecular target: Mitogen-activated protein kinase 8 (Homo sapiens) (UniProt P45983); experiment: Inhibition of JNK1 (unknown origin) assessed as residual activity at 0.1 uM preincubated for 20 min followed by [gamma33P]ATP addition and measured after 120 mins by Hotspot assay relative to control; conditions: time 140.0 min; in short: as §2
[13] = molecular target: Voltage-gated inwardly rectifying potassium channel KCNH2 (Homo sapiens, UniProt Q12809); experiment: Inhibition of human ERG
[14] = molecular target: T1, Serine/threonine-protein kinase PAK 1; experiment: Inhibition of PAK1 phosphorylation at ser144 residue in human MDA-MB-231 cells after 1 to 24 hrs by Western blot analysis; type: cell-based; conditions: dose 2.5-20 µM, time 1-24 hrs; in short: as §3
[15] = molecular target: Serine/threonine-protein kinase PAK 3 (Homo sapiens) (UniProt O75914); experiment: as §1, with “of full length” for “of”, “N-terminal GST/His6-tagged PAK3” for “PAK5”, “in” for “in baculovirus infected”, “tetra LRRWSLG” for “RRRLSFAEPG”; conditions: time 140.0 min; in short: as §2
[16] = molecular target: Aurora kinase A (Homo sapiens) (UniProt O14965); experiment: Inhibition of AuroraA (unknown origin) assessed as residual activity at 0.1 uM preincubated for 20 min followed by [gamma33P]ATP addition and measured after 120 mins by Hotspot assay relative to control; conditions: time 140.0 min; in short: as §2
[17] = molecular target: Tyrosine-protein kinase JAK1 (Homo sapiens) (UniProt P23458); experiment: Inhibition of JAK1 (unknown origin) assessed as residual activity at 0.1 uM preincubated for 20 min followed by [gamma33P]ATP addition and measured after 120 mins by Hotspot assay relative to control; conditions: time 140.0 min; in short: as §2
[18] = molecular target: T1, Serine/threonine-protein kinase PAK 1; experiment: (§4) Inhibition of full length recombinant human N-terminal GST/His6-tagged PAK1 expressed in sf9 insect cells assessed as residual activity at 0.1 uM using tetra LRRWSLG as substrate preincubated for 20 min followed by [gamma33P]ATP addition and measured after 120 mins by Hotspot assay relative to control; conditions: time 140.0 min; in short: as §2
[19] = molecular target: Serine/threonine-protein kinase PAK 6 (Homo sapiens) (UniProt Q9NQU5); experiment: as §4, with “Inhibtion” for “Inhibition”, “PAK6” for “PAK1”; conditions: time 140.0 min; in short: as §2
[20] = molecular target: CDK6/cyclin D1 (Homo sapiens) (UniProt P24385+Q00534); experiment: Inhibition of CDK6/cyclin Dl (unknown origin) assessed as residual activity at 0.1 uM preincubated for 20 min followed by [gamma33P]ATP addition and measured after 120 mins by Hotspot assay relative to control; type: protein-complex assay; conditions: time 140.0 min; in short: as §2
[21] = molecular target: Ephrin type-A receptor 1 (Homo sapiens) (UniProt P21709); experiment: Inhibition of EPHA1 (unknown origin) assessed as residual activity at 0.1 uM preincubated for 20 min followed by [gamma33P]ATP addition and measured after 120 mins by Hotspot assay relative to control; conditions: time 140.0 min; in short: as §2
Chain of Ephrin type-A receptor 1 (Homo sapiens) (P21709 whole entry): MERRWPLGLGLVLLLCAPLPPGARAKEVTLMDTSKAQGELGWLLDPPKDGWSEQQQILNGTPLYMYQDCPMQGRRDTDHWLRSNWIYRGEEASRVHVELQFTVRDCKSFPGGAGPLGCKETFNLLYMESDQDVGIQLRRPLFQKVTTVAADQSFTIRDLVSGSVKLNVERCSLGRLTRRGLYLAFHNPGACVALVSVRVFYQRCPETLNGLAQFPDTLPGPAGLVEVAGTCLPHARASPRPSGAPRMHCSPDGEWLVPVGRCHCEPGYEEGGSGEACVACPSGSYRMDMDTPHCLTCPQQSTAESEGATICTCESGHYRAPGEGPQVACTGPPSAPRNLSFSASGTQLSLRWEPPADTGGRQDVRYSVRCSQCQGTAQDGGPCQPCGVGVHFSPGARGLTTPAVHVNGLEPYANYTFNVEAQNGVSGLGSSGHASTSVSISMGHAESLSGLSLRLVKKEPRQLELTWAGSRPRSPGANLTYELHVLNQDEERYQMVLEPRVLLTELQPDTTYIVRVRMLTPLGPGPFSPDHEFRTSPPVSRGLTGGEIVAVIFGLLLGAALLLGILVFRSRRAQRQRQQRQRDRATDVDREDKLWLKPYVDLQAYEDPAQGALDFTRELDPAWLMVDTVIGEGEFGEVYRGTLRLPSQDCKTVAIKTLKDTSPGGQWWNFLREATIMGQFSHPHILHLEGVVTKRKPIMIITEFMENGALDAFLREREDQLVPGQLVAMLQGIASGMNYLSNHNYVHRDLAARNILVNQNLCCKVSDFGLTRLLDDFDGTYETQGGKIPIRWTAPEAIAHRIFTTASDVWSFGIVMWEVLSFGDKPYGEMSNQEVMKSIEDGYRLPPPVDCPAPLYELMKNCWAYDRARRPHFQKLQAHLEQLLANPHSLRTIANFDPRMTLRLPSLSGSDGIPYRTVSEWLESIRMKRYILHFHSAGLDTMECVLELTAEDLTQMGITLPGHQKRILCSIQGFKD

T1 sequence (Q13153 whole entry): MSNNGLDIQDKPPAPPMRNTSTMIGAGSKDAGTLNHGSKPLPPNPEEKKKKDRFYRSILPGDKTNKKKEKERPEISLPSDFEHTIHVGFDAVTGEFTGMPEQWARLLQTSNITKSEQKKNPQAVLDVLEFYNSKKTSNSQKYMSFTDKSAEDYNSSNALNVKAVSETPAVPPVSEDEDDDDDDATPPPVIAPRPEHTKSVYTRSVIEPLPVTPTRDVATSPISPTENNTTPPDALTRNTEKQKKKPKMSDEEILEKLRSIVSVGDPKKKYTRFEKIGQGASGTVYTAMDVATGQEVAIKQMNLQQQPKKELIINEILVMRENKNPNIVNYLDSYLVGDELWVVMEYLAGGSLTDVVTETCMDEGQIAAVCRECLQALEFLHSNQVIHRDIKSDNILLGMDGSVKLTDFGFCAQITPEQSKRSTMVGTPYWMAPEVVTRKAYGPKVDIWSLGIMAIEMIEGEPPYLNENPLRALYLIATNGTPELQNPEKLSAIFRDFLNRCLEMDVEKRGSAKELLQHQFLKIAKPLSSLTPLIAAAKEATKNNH
Chain of Mitogen-activated protein kinase 8 (Homo sapiens) (P45983 whole entry): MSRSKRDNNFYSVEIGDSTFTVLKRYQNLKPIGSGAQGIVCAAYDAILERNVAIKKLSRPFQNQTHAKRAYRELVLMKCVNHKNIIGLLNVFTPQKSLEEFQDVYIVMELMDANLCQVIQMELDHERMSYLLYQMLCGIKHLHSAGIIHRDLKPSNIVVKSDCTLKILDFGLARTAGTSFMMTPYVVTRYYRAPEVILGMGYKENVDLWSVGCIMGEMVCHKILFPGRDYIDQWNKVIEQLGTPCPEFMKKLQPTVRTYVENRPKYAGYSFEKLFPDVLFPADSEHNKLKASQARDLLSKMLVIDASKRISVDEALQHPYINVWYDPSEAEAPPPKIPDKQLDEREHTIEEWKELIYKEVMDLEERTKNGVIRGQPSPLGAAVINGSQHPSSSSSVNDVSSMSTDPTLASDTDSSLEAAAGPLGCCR
Chain of Mitogen-activated protein kinase 14 (Homo sapiens) (Q16539 whole entry): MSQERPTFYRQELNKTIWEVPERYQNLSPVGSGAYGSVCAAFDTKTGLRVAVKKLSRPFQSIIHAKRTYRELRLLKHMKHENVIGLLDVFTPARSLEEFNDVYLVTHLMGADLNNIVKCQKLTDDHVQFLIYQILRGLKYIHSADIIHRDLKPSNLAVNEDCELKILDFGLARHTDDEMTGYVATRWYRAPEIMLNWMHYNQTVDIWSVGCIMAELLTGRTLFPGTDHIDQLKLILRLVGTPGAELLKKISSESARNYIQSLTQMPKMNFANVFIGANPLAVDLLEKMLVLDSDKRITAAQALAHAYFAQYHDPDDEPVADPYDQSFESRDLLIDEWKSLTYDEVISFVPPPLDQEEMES
Chain of Aurora kinase A (Homo sapiens) (O14965 whole entry): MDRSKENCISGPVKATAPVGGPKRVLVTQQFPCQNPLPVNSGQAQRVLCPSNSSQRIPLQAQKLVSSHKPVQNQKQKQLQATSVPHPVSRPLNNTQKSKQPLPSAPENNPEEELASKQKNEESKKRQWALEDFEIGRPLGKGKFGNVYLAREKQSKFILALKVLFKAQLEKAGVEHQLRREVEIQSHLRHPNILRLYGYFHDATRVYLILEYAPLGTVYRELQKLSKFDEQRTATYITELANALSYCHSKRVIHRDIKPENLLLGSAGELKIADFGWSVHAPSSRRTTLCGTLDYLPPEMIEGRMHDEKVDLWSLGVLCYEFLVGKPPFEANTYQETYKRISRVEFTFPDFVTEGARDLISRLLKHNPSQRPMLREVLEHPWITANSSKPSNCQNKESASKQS
Chain of Tyrosine-protein kinase JAK1 (Homo sapiens) (P23458 whole entry): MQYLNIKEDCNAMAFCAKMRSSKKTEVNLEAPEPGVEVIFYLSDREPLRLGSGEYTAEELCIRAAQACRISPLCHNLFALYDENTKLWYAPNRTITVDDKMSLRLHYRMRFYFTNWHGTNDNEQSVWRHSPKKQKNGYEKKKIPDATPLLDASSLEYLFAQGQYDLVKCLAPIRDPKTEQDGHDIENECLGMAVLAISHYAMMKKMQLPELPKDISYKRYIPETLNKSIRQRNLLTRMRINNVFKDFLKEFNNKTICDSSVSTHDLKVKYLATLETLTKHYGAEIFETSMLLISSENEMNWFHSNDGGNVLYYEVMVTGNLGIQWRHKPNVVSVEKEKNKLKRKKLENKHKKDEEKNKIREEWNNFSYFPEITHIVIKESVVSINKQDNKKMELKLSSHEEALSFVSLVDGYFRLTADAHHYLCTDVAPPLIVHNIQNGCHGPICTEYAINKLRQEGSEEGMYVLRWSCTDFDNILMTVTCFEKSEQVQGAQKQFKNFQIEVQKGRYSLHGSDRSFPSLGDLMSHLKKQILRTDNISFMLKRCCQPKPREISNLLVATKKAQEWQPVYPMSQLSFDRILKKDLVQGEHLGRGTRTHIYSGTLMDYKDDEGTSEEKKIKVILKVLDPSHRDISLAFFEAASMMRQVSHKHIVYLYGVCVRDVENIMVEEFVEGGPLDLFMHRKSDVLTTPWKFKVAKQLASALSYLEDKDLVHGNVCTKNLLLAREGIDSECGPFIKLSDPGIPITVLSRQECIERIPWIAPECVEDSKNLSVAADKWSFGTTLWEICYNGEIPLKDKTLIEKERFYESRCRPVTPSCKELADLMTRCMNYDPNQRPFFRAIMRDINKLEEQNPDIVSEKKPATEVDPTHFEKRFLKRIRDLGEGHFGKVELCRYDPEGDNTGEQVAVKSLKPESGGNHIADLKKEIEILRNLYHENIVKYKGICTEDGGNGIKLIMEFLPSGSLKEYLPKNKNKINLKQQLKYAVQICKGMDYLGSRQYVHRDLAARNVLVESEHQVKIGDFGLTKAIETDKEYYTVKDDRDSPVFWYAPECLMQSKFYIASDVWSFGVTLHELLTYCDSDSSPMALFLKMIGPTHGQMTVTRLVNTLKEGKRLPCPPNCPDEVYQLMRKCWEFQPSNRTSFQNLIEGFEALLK
Chain of Voltage-gated inwardly rectifying potassium channel KCNH2 (Q12809 whole entry): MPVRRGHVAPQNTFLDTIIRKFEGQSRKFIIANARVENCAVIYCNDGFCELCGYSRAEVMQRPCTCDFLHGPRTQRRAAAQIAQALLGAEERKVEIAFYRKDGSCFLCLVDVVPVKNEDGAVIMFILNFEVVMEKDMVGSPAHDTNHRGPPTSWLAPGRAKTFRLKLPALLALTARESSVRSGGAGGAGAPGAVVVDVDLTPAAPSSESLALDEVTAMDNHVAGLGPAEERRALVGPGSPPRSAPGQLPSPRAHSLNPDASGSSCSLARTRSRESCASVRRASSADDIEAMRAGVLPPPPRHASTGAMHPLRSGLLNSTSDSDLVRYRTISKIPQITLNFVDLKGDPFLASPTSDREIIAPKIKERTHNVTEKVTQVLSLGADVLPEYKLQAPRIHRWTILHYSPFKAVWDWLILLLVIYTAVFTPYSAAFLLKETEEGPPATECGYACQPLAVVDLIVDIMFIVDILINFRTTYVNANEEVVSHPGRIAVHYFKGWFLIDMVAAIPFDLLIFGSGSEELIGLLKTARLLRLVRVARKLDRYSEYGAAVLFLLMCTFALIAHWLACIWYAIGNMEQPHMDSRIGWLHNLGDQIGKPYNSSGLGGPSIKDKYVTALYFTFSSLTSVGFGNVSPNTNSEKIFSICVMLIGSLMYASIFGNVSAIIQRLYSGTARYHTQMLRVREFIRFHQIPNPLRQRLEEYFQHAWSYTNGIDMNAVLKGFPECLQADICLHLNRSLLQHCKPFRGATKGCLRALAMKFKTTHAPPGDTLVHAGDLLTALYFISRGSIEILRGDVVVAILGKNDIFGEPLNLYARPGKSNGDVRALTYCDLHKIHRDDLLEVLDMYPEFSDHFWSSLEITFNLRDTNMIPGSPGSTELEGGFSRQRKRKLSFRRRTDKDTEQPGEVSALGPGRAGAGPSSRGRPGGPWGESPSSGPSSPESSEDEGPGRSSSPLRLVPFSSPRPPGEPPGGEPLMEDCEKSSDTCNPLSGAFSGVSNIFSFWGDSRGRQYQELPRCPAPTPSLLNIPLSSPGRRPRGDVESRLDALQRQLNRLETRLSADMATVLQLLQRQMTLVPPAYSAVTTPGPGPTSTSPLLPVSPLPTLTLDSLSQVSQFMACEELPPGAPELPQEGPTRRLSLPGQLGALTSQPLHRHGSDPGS

## Cc1cccn(-c2ccc(-c3ccc4c(C(=O)NCc5ccncc5)n[nH]c4c3)c(Cl)c2)c1=O
[1]
  Activity: 116%
MDA-MB-231 [2]
  inhibition of growth at 1 µM: 6.31%
MDA-MB-231 [3]
  Activity: <40%
[4]
  Activity: 89.6%
[5]
  Activity: 89.3%
[6]
  Activity: 88.6%
[7]
  Activity: 78%
[8]
  inhibition: Active
[9]
  Activity: 94.2%
[10]
  Activity: 99.1%
[11]
  Activity: 106%
[12]
  Activity: 72.8%
[13]
  IC50: 16 µM
[14]
  inhibition: Dose-dependent effect
[15]
  Activity: 33.9%
[16]
  Activity: 87.8%
[17]
  Activity: 88.7%
[18]
  Activity: 27.6%
[19]
  Activity: 80%
[20]
  Activity: 112%
[21]
  Activity: 91.9%
